Laboratory results taken from ChEMBL document CHEMBL1127626, “Synthesis and molecular modeling of 1-phenyl-1,2,3,4-tetrahydroisoquinolines and related 5,6,8,9-tetrahydro-13bH-dibenzo[a,h]quinolizines as D1 dopamine antagonists” (J Med Chem, 1994).
Where “and” joins values, the source holds several entries; their conditions need not be identical. Identical values can stand only once.

Assays:
D(1A) dopamine receptor [1] = molecular target: T1, D(1A) dopamine receptor (Rattus norvegicus, UniProt P18901); test: Binding affinity against dopamine receptor D1
T1 sequence (P18901 whole entry): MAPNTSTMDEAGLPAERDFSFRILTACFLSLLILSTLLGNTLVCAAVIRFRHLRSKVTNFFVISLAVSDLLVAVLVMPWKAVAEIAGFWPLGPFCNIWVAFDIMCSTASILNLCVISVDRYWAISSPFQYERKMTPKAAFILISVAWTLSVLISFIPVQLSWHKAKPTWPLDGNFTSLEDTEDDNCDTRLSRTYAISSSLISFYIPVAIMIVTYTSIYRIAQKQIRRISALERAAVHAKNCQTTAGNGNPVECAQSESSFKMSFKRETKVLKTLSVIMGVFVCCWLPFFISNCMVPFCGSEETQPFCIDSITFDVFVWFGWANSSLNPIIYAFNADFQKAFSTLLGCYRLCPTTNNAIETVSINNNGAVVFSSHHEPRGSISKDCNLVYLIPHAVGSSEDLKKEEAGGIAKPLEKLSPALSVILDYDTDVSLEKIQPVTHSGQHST

D(2) dopamine receptor [2] = molecular target: T2, D(2) dopamine receptor (Rattus norvegicus, UniProt P61169); test: Binding affinity against dopamine (D2) receptor
T2 sequence (P61169 whole entry): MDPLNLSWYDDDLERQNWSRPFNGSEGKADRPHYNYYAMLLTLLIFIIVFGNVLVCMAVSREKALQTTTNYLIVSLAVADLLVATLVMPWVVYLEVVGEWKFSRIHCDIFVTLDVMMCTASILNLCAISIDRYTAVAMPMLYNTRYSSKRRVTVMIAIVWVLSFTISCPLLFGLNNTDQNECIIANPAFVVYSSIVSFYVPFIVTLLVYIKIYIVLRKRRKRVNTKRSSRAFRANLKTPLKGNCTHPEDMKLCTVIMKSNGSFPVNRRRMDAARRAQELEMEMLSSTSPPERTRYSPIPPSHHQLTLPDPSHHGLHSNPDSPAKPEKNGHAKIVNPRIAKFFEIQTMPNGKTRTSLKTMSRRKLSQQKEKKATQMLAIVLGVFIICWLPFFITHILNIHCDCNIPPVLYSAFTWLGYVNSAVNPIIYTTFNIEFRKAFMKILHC
Procedure, shortened: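 Competition with 0.02 nM [3H]spiperone plus 50 nM ketanserin to mask 5-HT2 sites; chlorpromazine defines nonspecific. 37 °C 15 min, glass-fiber filtration. IC50 from Hill plot linear regression, Ki by Cheng-Prusoff; mean ± SEM.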

[3] = molecular target: Dopamine receptors; D1 & D2 (Rattus norvegicus) (UniProt P18901+P61169); test: Selectivity for D1 receptor was determined as the ratio of Ki (D2) to that of Ki (D1); assay type: protein assay
Procedure, shortened: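 D2 used 0.02 nM [3H]spiperone with 50 nM ketanserin; D1 used 0.25 nM [3H]SCH23390. IC50 from Hill plot linear regression, converted to Ki via Cheng-Prusoff.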

D(1A) dopamine receptor [4] = molecular target: T1, D(1A) dopamine receptor; test: Binding affinity towards dopamine receptor D1 using [3H]SCH-23390 was determined in rat striatal membranes; assay type: cell membranes, Striatum, Membrane
D(2) dopamine receptor [5] = molecular target: T2, D(2) dopamine receptor; test: Binding affinity towards dopamine […] receptor using [3H]spiperone was determined in rat striatal membranes; assay type: cell membranes, Striatum, Membrane

Structure (SMILES) | Ki (D(1A) dopamine receptor [1]) | Ki (D(2) dopamine receptor [2]) | Ratio [3] | Ki (D(1A) dopamine receptor [4]) | Ki (D(2) dopamine receptor [5]) | Log Ki (D(1A) dopamine receptor [1])
CN1CCc2cc(Cl)c(O)cc2[C@H]1c1ccccc1 | 6.61 nM | 19500 nM | 43.4 | – | – | –
Oc1cc2c(cc1Cl)CNCC2c1ccccc1 (racemic) | 282 nM | – | 6.4 | – | – | –
CN1CCc2cc(Cl)c(O)cc2C1Cc1ccccc1 (racemic) | – | – | 5.39 | – | – | –
CN1CCc2cc(O)c(O)cc2C1c1ccccc1 (racemic) | 186 nM | 295 nM | 1.27 | 370 nM | 290 nM | –
CN1CCc2cc(Br)c(O)cc2[C@@H]1c1ccccc1 | 8.32 nM | 1320 nM | 157 | 8.3 nM | 1300 nM | –
CN1CCc2ccc(O)cc2C1c1ccccc1 (racemic) | > 10000 nM | – | – | > 5000 nM | > 5000 nM | –
CN1Cc2ccccc2C2c3cc(O)c(Br)cc3CCC21 (racemic) | 141 nM | – | – | 138 nM | > 3000 nM | –
Oc1cc2c(cc1Cl)CCNC2c1ccccc1 (racemic) | 141 nM | 3720 nM | 35.4 | 743 nM | – | –
CCCN1CCc2cc(Cl)c(O)cc2C1c1ccccc1 (racemic) | 178 nM | 1910 nM | 10.6 | 179 nM | – | –
CN1CCc2cc(Br)c(O)cc2[C@H]1c1ccccc1 | 8.32 nM | – | – | > 5000 nM | > 5000 nM | –
CN1CCc2cc(O)ccc2[C@H]1c1ccccc1 | > 10000 nM | – | – | > 5000 nM | > 5000 nM | –
Oc1cc2c(cc1Cl)CCN1CCc3ccccc3C21 (racemic) | 417 nM | – | – | 830 nM | > 5000 nM | –
CN1CCc2cc(Cl)c(O)cc2[C@@H]1c1ccccc1 | 9.12 nM | – | 206 | – | – | -8.04
CN1Cc2cc(Cl)c(O)cc2C(c2ccccc2)C1 (racemic) | 178 nM and 87.1 nM | – | 3 | – | – | –
Oc1cc2c(cc1O)C1c3ccccc3CCN1CC2 (racemic) | 1380 nM | – | – | 2700 nM | > 5000 nM | –
